Compound activity as filed in PubChem BioAssay.
Shown are actives, neighbours in structure and some others; about 2.6% of the full set was active somewhere.
DENV2 CPE rescue: protects cells from dengue virus 2 cytopathic effect | CPE inhibition, % at 9.99 µM | 350,000 tested, 1.7% active | DENV2-infected cells, cytopathic effect rescue, plate reader | AID 651640; in the data active = CPE inhibition above about 20%, passing the limit was not always enough; inconclusive = no clear call, values can overlap the other calls; tested in BHK-21 cells
miR122 inh: miR-122 inhibition in Huh7 cells; Huh7 miR-122 Renilla luciferase sensor, 48 h; neutral wells = 0, positive control = 100; activation (reporter increase), % at 12.5 µM; 340,000 tested, 0.3% active; AID 602342;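 active = mean replicate activation score at least 90 and every replicate individually at or above 90; inconclusive = only one of the two criteria met; inactive = neither criterion met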;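 note: higher luciferase means less miR-122 activity so hits act as miR-122 inhibitors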
F508del corr: correctors of CFTR F508del function in bronchial epithelial cells. AID 720511. CFBE cells, YFP halide quenching; stimulated with forskolin plus potentiator P3; % fluorescence drop versus neutral controls. 350,000 tested, 0.36% active. activity (quench increase), % at 7.58 µM;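 active = mean added fluorescence quench of at least 8% versus neutral control, with both replicates also reaching 8%; inconclusive = only one of the mean or replicate conditions met; inactive = mean below 8% and not both replicates reaching 8%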;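 note: cells transiently co-express mutant CFTR-F508del with the halide-sensitive YFP; corrector assay measuring rescue of mutant channel to the surface after 24 h compound exposure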
INS-1E GSIS act: GLuc luminescence reporter in INS-1E cells, primary screen for activators of glucose-dependent secretion of insulin | INS-1E GLuc reporter insulin secretion, 2-3 h | activation, % at 16.6 µM | 370,000 tested, 0.61% active | AID 743287;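 active = lowest replicate activation of at least 40%, so every replicate reaches that level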
ERAP1 HTS inh: inhibitors of human ERAP1 aminopeptidase; Q9NZ08; recombinant ERAP1, Leu-AMC fluorescence, 60 min; inhibition, % at 10.7 µM; 340,000 tested, 0.15% active; AID 652197;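 active = mean replicate inhibition of at least 30%, or all replicates individually reaching that 30% level; inactive = mean below 30% and not every replicate reaching it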
Target sequence (Q9NZ08 whole entry, looked up): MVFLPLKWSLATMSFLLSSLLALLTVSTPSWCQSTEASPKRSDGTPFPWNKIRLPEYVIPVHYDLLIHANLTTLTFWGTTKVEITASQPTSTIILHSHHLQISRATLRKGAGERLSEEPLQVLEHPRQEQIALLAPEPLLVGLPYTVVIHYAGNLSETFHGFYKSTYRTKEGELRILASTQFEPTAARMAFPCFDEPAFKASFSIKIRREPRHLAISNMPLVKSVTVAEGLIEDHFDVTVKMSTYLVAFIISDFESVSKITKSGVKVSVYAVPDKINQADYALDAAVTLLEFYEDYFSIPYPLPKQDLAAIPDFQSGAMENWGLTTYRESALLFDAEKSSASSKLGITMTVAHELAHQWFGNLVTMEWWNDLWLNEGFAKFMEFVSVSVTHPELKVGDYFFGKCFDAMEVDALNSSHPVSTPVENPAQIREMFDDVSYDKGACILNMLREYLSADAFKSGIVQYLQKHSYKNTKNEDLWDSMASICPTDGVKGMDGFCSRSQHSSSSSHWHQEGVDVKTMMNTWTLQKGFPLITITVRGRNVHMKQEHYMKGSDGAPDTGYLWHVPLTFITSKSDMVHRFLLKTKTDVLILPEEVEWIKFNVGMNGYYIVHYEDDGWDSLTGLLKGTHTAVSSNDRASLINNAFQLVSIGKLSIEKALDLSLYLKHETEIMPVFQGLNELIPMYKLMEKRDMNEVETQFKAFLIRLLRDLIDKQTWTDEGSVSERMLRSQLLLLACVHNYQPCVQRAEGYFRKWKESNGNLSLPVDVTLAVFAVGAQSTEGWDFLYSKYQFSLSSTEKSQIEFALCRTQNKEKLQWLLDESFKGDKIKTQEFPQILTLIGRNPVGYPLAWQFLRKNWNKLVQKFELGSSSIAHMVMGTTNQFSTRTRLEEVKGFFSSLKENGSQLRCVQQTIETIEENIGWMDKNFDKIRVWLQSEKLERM
E-sel inducer: E-selectin induction on HUVECs; AID 686992; HUVEC E-selectin immunofluorescence imaging; normalized: neutral wells 0, TNF-alpha wells 100; P16581; 260,000 tested, 0.37% active; activation, % at 7.58 µM;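 active = mean E-selectin-positive cell signal at least 10% of the positive control, reached in at least 60% of replicates, without over 20% cell loss; inconclusive = no rule given, readout overlaps actives, possibly toxicity-flagged; inactive = the rest, including those meeting only one limit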
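Material: HUVEC primary endothelial cells; Amount: 3,000 cells per well; Dosing: single concentration; Medium: EGM-2 growth medium on 0.1% gelatin-coated wells; Read-out basis: percent E-selectin-positive cells; Signal: immunofluorescence imaging; Control set: TNF-alpha, DMSO.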
Of the large screens only hits and unclear results are named; the others gave an inactive call; ! = repeats disagree.

COc1ccc(OC)c2c1C(=O)C(Cl)=C(Cl)C2=O	F508del corr inconclusive, INS-1E GSIS act 58.3 (no result: ERAP1 HTS inh)
O=S(=O)(N[C@@H]1CC[C@H](CCn2cc(Cc3ccccc3)nn2)O[C@H]1CO)c1ccccc1F	none (no result: miR122 inh)
O=C1NC[C@H](Cc2ccccc2)N(CC2CCN(CCCCc3ccccc3)CC2)C1=O	DENV2 CPE rescue 35.2 (no result: INS-1E GSIS act, E-sel inducer)
CCNC(=O)C[C@H]1CC[C@H]2[C@@H](COc3ccc(NC(=O)c4ccc(F)c(F)c4)cc3C(=O)N2C)O1	none
CCC(=O)N1CC2(C1)[C@@H](c1ccc(-c3cccc(F)c3)cc1)[C@@H](CO)N2CC1CC1	DENV2 CPE rescue 20 (no result: miR122 inh)
O=C(CN1CCOc2ccccc21)NCc1ccc(F)cc1	none (no result: miR122 inh, ERAP1 HTS inh)
COc1ccc(C(C)=O)cc1Cn1cnc2c(cnn2C)c1=O	INS-1E GSIS act 50 (no result: E-sel inducer)
C[C@@H]1CN([C@@H](C)CO)C(=O)c2cc(NC(=O)CCN3CCOCC3)ccc2O[C@@H]1CN(C)Cc1ccc2c(c1)OCO2	none
Cc1noc(C)c1S(=O)(=O)N(C)C[C@@H]1Oc2ccc(NS(C)(=O)=O)cc2CC(=O)N([C@H](C)CO)C[C@H]1C	none
COc1ccc(C(=O)/C=C/c2ccccc2)c(OC)c1	DENV2 CPE rescue inconclusive (no result: E-sel inducer)
COc1ccccc1S(=O)(=O)N[C@@H]1CC[C@H](CCNC(=O)C2CCOCC2)O[C@@H]1CO	none (no result: miR122 inh)
O=C(CN1CCN(S(=O)(=O)c2ccc(F)c(Cl)c2)CC1)N1CCc2ccccc21	none (no result: miR122 inh)
O[Si](CCCN1CCCCC1)(c1ccc(F)cc1)C1CCCCC1 (stereo unspecified)	F508del corr 8.8 (no result: INS-1E GSIS act)
C[C@H]1CN([C@@H](C)CO)C(=O)c2cc(NC(=O)C3CC3)ccc2O[C@H]1CN(C)S(=O)(=O)c1cccs1	DENV2 CPE rescue 35.9
COc1ccc(NC(=O)N(C)C[C@@H]2OCCCC[C@H](C)Oc3ccc(NS(=O)(=O)c4ccccc4)cc3C(=O)N([C@H](C)CO)C[C@H]2C)cc1	DENV2 CPE rescue 58
CO[C@@H]1CN(C)C(=O)c2ccc(NC(C)=O)cc2OC[C@@H](C)N(C(=O)CN2CCOCC2)C[C@@H]1C	DENV2 CPE rescue 28
Cn1cc(/C=C/c2cc[n+](C)cc2)c2cc(F)ccc21	ERAP1 HTS inh 66 (no result: DENV2 CPE rescue, F508del corr, INS-1E GSIS act, E-sel inducer)
C[C@H]1CN([C@@H](C)CO)C(=O)Cc2cc(NC(=O)Cn3cnnn3)ccc2O[C@@H]1CN(C)Cc1ccc(Oc2ccccc2)cc1	none
C/C=C\C(=O)Nc1cccc(C2=NOC3(C2)C[C@@H](C(N)=O)N(C(=O)c2ccc(Cl)cc2)C3)c1 (stereo partly specified)	none (no result: miR122 inh)
CNC(=O)C[C@H]1CC[C@H]2[C@@H](COc3ccc(NC(=O)c4ccc(F)c(F)c4)cc3C(=O)N2C)O1	DENV2 CPE rescue 52.1
C[C@@H]1CN([C@@H](C)CO)C(=O)CCCn2nncc2CO[C@H]1CN(C)C(=O)Nc1ccccc1	DENV2 CPE rescue 30.8
Cc1cccc2sc(N(CCCN(C)C)C(=O)c3ccc4ncsc4c3)nc12	ERAP1 HTS inh 76 (no result: E-sel inducer)
COc1cccc(CC(=O)Nc2ccc(N3CCOCC3)c(S(=O)(=O)Nc3ccccc3OC)c2)c1	miR122 inh 129
O=C(Nc1cccc(F)c1)N1CC(=O)N2[C@H](CO)[C@H](c3ccc(C#Cc4cccnc4)cc3)[C@H]2C1	none (no result: miR122 inh)
CO[C@@H]1CN(C)C(=O)c2cc(NS(C)(=O)=O)ccc2OC[C@H](C)N(C(=O)CN(C)C)C[C@H]1C	none
C[C@@H]1CN([C@H](C)CO)C(=O)c2cc(NC(=O)NC3CCCCC3)ccc2O[C@@H](C)CCCCO[C@@H]1CN(C)C(=O)Nc1ccc(F)cc1	none (no result: miR122 inh)
C[C@@H]1CN([C@H](C)CO)C(=O)c2cccc(NC(=O)C3CC3)c2O[C@H]1CN(C)S(=O)(=O)c1cccs1	DENV2 CPE rescue 33.6
c1cnc2ccc(-c3ccc4ncccc4c3)cc2c1	none (no result: miR122 inh, E-sel inducer)
COc1ccc(NC(=O)Nc2ccc3c(c2)CC(=O)N([C@@H](C)CO)C[C@@H](C)[C@@H](CN(C)C(=O)Nc2ccc(OC)cc2)O3)cc1	none
COc1ccc(-c2ccc(SCC(=O)NC3CCCCC3)nn2)cc1OC	INS-1E GSIS act 105 (no result: miR122 inh, E-sel inducer)
Cc1noc(C)c1NC(=O)Nc1ccc2c(c1)CC(=O)N([C@H](C)CO)C[C@@H](C)[C@@H](CN(C)C(=O)Nc1ccc(F)cc1)O2	DENV2 CPE rescue inconclusive
COc1cccc2c1C(=O)c1c(O)c3c(c(O)c1C2=O)CC(O)(C(=O)CO)CC3OC1CC(N(C)C)C(O)C(C)O1 (stereo unspecified)	F508del corr 25 (no result: INS-1E GSIS act, E-sel inducer)
Cc1ccccc1S(=O)(=O)N1CC[C@@H]2[C@H]1c1cc(-c3ccc(C#N)cc3)ccc1N[C@@H]2CO	DENV2 CPE rescue 77
N#C[C@@H]1[C@H](c2ccccc2C2=CCCC2)[C@H](CO)N1C(=O)C1CCC1	none (no result: miR122 inh)
C[C@@H]1CN([C@@H](C)CO)C(=O)c2cc(NC(=O)c3ccccc3)ccc2O[C@@H](C)CCCCO[C@@H]1CN(C)S(=O)(=O)c1cccs1	DENV2 CPE rescue 45.2 (no result: ERAP1 HTS inh)
COc1ccccc1-c1ccc([C@H]2[C@@H](CO)N[C@@H]2CNC(=O)C2CCC2)cc1	none (no result: DENV2 CPE rescue, miR122 inh, F508del corr, ERAP1 HTS inh, E-sel inducer)
COc1ccc(NS(=O)(=O)c2cc(NC(=O)c3ccc(=O)[nH]c3)ccc2C)cc1	miR122 inh 100 (no result: E-sel inducer)
Cc1cc(-c2ccccc2)nc(N(C)NC(=O)C2CC2)c1S(C)(=O)=O	F508del corr 8.5 (no result: E-sel inducer)
C[N+]1(CC(=O)OC2CCCCCCCCCCC2)CCCC1	DENV2 CPE rescue inconclusive (no result: miR122 inh, E-sel inducer)
CO[C@@H]1CN(C)C(=O)c2ccc(NC(C)=O)cc2OC[C@@H](C)N(C(=O)C2CCC2)C[C@@H]1C	none (no result: miR122 inh)
CC(=O)NS(=O)(=O)c1ccc(NS(=O)(=O)c2ccc3ccccc3c2)cc1	none
O=C1c2ccccc2C(=O)N1CCC(c1ccc(F)cc1)c1ccco1 (stereo unspecified)	INS-1E GSIS act 43 (no result: DENV2 CPE rescue, F508del corr, ERAP1 HTS inh, E-sel inducer)
CCOCCCn1c(SCc2ccccc2)nnc1-c1ccncc1	INS-1E GSIS act 78.3 (no result: miR122 inh)
CC(C)C#Cc1cnc2c(c1)C(=O)N([C@@H](C)CO)C[C@@H](C)[C@@H](CN(C)C(=O)Cc1ccncc1)O2	none
C[C@@H]1CN([C@@H](C)CO)C(=O)c2cc(C3=CCCCC3)cnc2O[C@H]1CN(C)Cc1cccc(F)c1	none
COc1cccc(C2NC(=S)NC(C)=C2C(C)=O)c1 (stereo unspecified)	DENV2 CPE rescue 57.4 (no result: miR122 inh)
Cc1cc2oc3ccc(NCCCN4CCOCC4)cc3c(=O)c2cc1C	DENV2 CPE rescue 37 (no result: miR122 inh, INS-1E GSIS act)
COc1ccc(-c2ccc([C@@H]3[C@@H](C#N)N(C(=O)C4CCC4)[C@H]3CO)cc2)cc1	DENV2 CPE rescue 72.3 (no result: miR122 inh)
C[C@H]1CN([C@@H](C)CO)S(=O)(=O)c2ccc(-c3ccncc3)cc2O[C@H]1CN(C)S(=O)(=O)c1ccccc1F	none
N#Cc1ccc(-c2ccc3c(c2)[C@@H]2[C@@H](CCN2S(=O)(=O)c2ccccc2F)[C@H](CO)N3)cc1	none (no result: ERAP1 HTS inh)
NC(=O)CC(NC(=O)Cc1ccc(Cl)cc1)c1ccc(NCc2ccccc2)c([N+](=O)[O-])c1 (stereo unspecified)	DENV2 CPE rescue 28 (no result: ERAP1 HTS inh)
COc1ccc2c3c([nH]c2c1)[C@H](CO)N(C(C)=O)CC31CCN(C(=O)CN2CCOCC2)CC1	DENV2 CPE rescue inconclusive (no result: miR122 inh)
CC(C)CC#Cc1ccc2c(c1)O[C@@H](CN(C)C(=O)CN(C)C)[C@H](C)CN([C@H](C)CO)S2(=O)=O	none
